Only some compounds are listed: those with a hit (about 9.5% of all), similar ones and a draw of the others.
Htt clearance – clearance of mutant huntingtin inclusions, primary screen, imaging, HeLa Exon1htt(103Q)mCFP, confocal imaging; inhibition, % at 1.5 µM; aggregate imaging; zero = plate's median compound well; 47,000 compounds, 0.42% hits;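 active = inhibition of aggregate fluorescence above about 70%, also judged a hit by eye on the cell image, limit read from the data, passing the limit was not always enough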;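 note: cells exposed to compound for three days before fixation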
M1 antagonist – antagonists of rat M1 muscarinic receptor; Muscarinic acetylcholine receptor M1 (Rattus norvegicus), P08482; CHO-M1 cells, Fluo-4 calcium, ACh EC80 antagonist mode; active compounds read low; B-score at 10 µM; 64,000 compounds, 3.4% hits; AID 628, 2007;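 active = calcium fluorescence response, raw or row-and-column corrected B-score, differing from the plate sample mean either way at a set confidence level, mostly lower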
Target sequence (P08482 whole entry, looked up): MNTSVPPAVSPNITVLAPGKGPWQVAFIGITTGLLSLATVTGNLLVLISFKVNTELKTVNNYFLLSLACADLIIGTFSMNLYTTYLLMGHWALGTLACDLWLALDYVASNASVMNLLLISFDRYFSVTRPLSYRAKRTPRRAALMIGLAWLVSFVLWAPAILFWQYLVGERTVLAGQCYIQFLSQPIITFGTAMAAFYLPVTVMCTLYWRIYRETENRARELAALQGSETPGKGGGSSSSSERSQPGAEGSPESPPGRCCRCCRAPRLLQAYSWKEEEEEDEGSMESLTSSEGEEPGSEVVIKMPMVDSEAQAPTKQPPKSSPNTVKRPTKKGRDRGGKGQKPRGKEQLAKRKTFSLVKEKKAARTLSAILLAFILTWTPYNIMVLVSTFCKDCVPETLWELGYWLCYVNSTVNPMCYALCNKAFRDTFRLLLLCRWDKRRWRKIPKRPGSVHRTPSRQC
Jurkat viability – cytotoxicity toward Jurkat T cells, primary screen, cytotoxicity control, cell-based, Jurkat E6.1, 60K MLSMR library; Jurkat E6.1 viability, ATP luminescence, 48 h; inhibition, % at 4 µM; 56,000 compounds, 1.2% hits; AID 463, 2006;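 active = inhibition above the mean inhibition of all tested compounds plus 3 SD, cut at about 28% in these data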
D1 allo mod – D1 CRE-luciferase signal change, two-sided – cell-based, HEK293 D1, dopamine EC30, D1 allosteric modulator project, primary screen; D(1A) dopamine receptor (Homo sapiens), P21728; dopamine EC30 potentiation; actives deviate in either direction; B-score at 10 µM; 58,000 compounds, 5.9% hits; AID 641, 2007;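 active = luminescence count or its row- and column-corrected plate score outside the 99.7% band of the plate's sample wells, on either side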
M1 agonist – M1 muscarinic receptor agonists, primary screen, CHO-M1 cells, Fluo-4 calcium, agonist mode | 64,000 compounds, 3% hits | Fluo-4 calcium fluorescence; active compounds read high | B-score at 10 µM | AID 626, 2007;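 active = fluorescence rise, raw or as B-score row- and column-corrected plate score, outside the 99.7% band of its plate's samples, either direction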
HEK293 NFkB inh – inhibitors of PMA/ionomycin-induced NF-kB reporter, primary screen, antigen receptor NF-kB inhibitor project, cell-based, HEK-293 luciferase reporter, luminescence; HEK-293 NF-kB luciferase reporter; inhibition, % at 3 µM; 62,000 compounds, 0.21% hits;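 active = inhibition above the mean of all tested compounds plus 3 SD, cut at about 40% in these data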;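 note: 0% = stimulated DMSO wells and 100% = 10 µM reference inhibitor 5653914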
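Material: HEK-293 cells with stable firefly luciferase reporter driven by four HIV NF-kB elements / Also added: PMA plus ionomycin mix as NF-kB-activating stimulus / Compound dosing: 3 µM once, 0.30% DMSO / Times: 1 h pretreatment, 16 h stimulation, 37 °C / Signal: luminescence / Evaluation: per-plate % inhibition versus controls / Benchmarks: DMSO and 10 µM reference inhibitor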
D1 PAM confirm – D1 receptor positive allosteric modulators, retest, confirmation, cell-based, HEK293 D1, CRE-luciferase, duplicate; AID 642, 2007; dopamine EC30 potentiation; active compounds read high; shares compounds with D1 allo mod; 2,200 compounds, 88% hits; luminescence at 10 µM;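 active = luminescence in either of two replicates above the same-plate mean plus 3 SD of the low-dose dopamine control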
D1 no dopamine – D1 receptor agonism without dopamine, confirmation, mechanism study for D1 allosteric modulator project, cell-based, HEK293 D1, CRE-luciferase, secondary assay 1. shares compounds with D1 allo mod. luminescence at 10 µM. AID 646, 2007. 1,900 compounds, 0.8% hits. luminescence, no dopamine; active compounds read high; in the data active = luminescence above about 3900
Isoprot counter – alters isoproterenol CRE-luciferase response in HEK293 cells | 2,200 compounds, 63% hits | luminescence at 10 µM | shares compounds with D1 allo mod | HEK293 D1 CRE-luciferase, isoproterenol EC30 counter-screen; active compounds read high;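 active = luminescence in either replicate above plate mean of wells with a partly effective reference agonist dose plus 3 SD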;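 note: isoproterenol raises cAMP through native beta-adrenoceptor Gs so signal bypasses D1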
Numbers without * were called inactive.

For CCOC(=O)N1CCN(S(=O)(=O)c2ccc3c(c2)CCN3C(=O)C2CCC2)CC1 the results were M1 antagonist 0.7, Jurkat viability -6, D1 allo mod 3.3*, M1 agonist 0.43, HEK293 NFkB inh 4, D1 PAM confirm 7472*, D1 no dopamine 1692 and Isoprot counter 3316.
For Clc1ccc(SCCn2ccnc2)cc1 the results were M1 antagonist -0.82, Jurkat viability -1, D1 allo mod -0.73, M1 agonist 0.95 and HEK293 NFkB inh 8.
O=C(Nc1ccc(S(=O)(=O)N2CCc3ccccc32)cc1)c1ccc2c(c1)OCO2 was read as Htt clearance -11, M1 antagonist -0.0076, Jurkat viability 10, D1 allo mod 0.22, M1 agonist -0.025 and HEK293 NFkB inh 13.
Cc1sc2nc(SC(C)C)nc(N)c2c1C was read as M1 antagonist 0.4, Jurkat viability 6, D1 allo mod 14*, M1 agonist -0.39, HEK293 NFkB inh -7, D1 PAM confirm 13552*, D1 no dopamine 1624 and Isoprot counter 3844*.
`CCOc1nc(NCc2ccco2)nc(Nc2ccc(OC)cc2)n1` gave M1 antagonist 0.53, Jurkat viability 8, D1 allo mod 4.5*, M1 agonist 1.7, HEK293 NFkB inh 5, D1 PAM confirm 10436*, D1 no dopamine 1588 and Isoprot counter 3888*.
CCOC(=O)C1CCN(CC(=O)Nc2c(C(=O)OC)[nH]c3cccc(Cl)c23)CC1 was read as Htt clearance -40, M1 antagonist 0.085, Jurkat viability -1, D1 allo mod 3.7*, M1 agonist 1.3, HEK293 NFkB inh 14, D1 PAM confirm 9896*, D1 no dopamine 1640 and Isoprot counter 3104*.
For COc1ccc(N(CC(=O)NCc2cccs2)S(=O)(=O)c2cccnc2)cc1 the results were Htt clearance 15, M1 antagonist 2.2, Jurkat viability 5, D1 allo mod 0.65, M1 agonist -0.46 and HEK293 NFkB inh 2.
Screening CCOCCCNC(=O)C1CCCN1C(=O)NC1CCCCC1 (stereo unspecified) returned Htt clearance 35, M1 antagonist -0.08, Jurkat viability 1, D1 allo mod 0.042, M1 agonist -0.0066 and HEK293 NFkB inh 19.
For CCC(C)n1cnc2c(c1=O)c1nc3ccccc3nc1n2Cc1ccc2c(c1)OCO2 (stereo unspecified) the results were Htt clearance -2, M1 antagonist -0.51, Jurkat viability -2, D1 allo mod 9.8*, M1 agonist 0.25, HEK293 NFkB inh 11, D1 PAM confirm 14800*, D1 no dopamine 1636 and Isoprot counter 4852*.
`O=C(CCSc1ccccc1)Nc1ccc(S(=O)(=O)N2CCOCC2)cc1` gave M1 antagonist -1.4, Jurkat viability -3, D1 allo mod -0.53, M1 agonist -0.66 and HEK293 NFkB inh 8.
Screening COc1cccc(C2=CC(c3cc(OC)ccc3OC)n3nnnc3N2)c1 (stereo unspecified) returned M1 antagonist 0.035, Jurkat viability 90*, D1 allo mod 4.1*, M1 agonist -0.47, HEK293 NFkB inh 10, D1 PAM confirm 8488* and Isoprot counter 3952*.
Fc1ccc(-c2nnc(-n3nnc4ccccc43)c3ccccc23)cc1 was read as Htt clearance -46.
`CC(=O)OCC1OC(c2ccccc2)C(OC(C)=O)C(OC(C)=O)C1OC(C)=O` (stereo unspecified) gave Htt clearance -11, M1 antagonist -0.82, Jurkat viability 3, D1 allo mod 3.1*, M1 agonist -1.1, HEK293 NFkB inh 12, D1 PAM confirm 9036*, D1 no dopamine 1700 and Isoprot counter 2792.
COC(=O)Cn1nc(-c2ccccc2)c2ccccc21 was read as M1 antagonist 0.016, Jurkat viability 4, D1 allo mod 2.5*, M1 agonist -0.76, HEK293 NFkB inh 10, D1 PAM confirm 5172, D1 no dopamine 1632 and Isoprot counter 2536.
For CCN1CCN(c2ncnc3c2cnn3-c2ccc(C)cc2C)CC1 the results were M1 antagonist 1.5, Jurkat viability 10, D1 allo mod -0.31, M1 agonist -0.61 and HEK293 NFkB inh 13.
`O=C(O)CCNS(=O)(=O)c1ccc(Oc2ccccc2)cc1` gave M1 antagonist -0.0097, Jurkat viability 13, D1 allo mod -0.58, M1 agonist -0.54 and HEK293 NFkB inh 3.
Screening COc1ccc(C2CC(C(F)(F)F)n3ncc(C(=O)NCc4cccnc4)c3N2)cc1OC (stereo unspecified) returned Htt clearance -45, M1 antagonist -0.17, Jurkat viability 0, D1 allo mod 9.8*, M1 agonist 0.14, HEK293 NFkB inh 14, D1 PAM confirm 18500*, D1 no dopamine 1632 and Isoprot counter 7624*.
`Cc1cc2n(n1)C(c1sccc1C)Nc1ccccc1-2` (stereo unspecified) gave M1 antagonist -0.058, Jurkat viability 6, D1 allo mod 8.4*, M1 agonist -1.2, HEK293 NFkB inh 2, D1 PAM confirm 9040* and Isoprot counter 2616*.
COc1cccc(-c2cc(C(=O)Nc3cnn(Cc4ccccc4C)c3)no2)c1 was read as Htt clearance -14, M1 antagonist -0.66, Jurkat viability 6, D1 allo mod -0.36, M1 agonist -0.38 and HEK293 NFkB inh 17.
For O=C(c1cnn2c(C(F)(F)F)cc(-c3ccc4c(c3)OCO4)nc12)N1CCCCC1 the results were Htt clearance -32, M1 antagonist -1.2, Jurkat viability 1, D1 allo mod 2.3, M1 agonist 0.014 and HEK293 NFkB inh -6.
For Cc1ccc(S(=O)(=O)NCC(=O)N(CC(=O)NC2CCCCC2)CC2CCCO2)cc1 (stereo unspecified) the results were Htt clearance -45.
CC(C)CC(OC(=O)c1ccco1)C(=O)NC1CCCCC1 (stereo unspecified) was read as M1 antagonist 0.54, Jurkat viability -7, D1 allo mod 0.53, M1 agonist -1.6 and HEK293 NFkB inh -4.

Screening results deposited in PubChem BioAssay by several laboratories.
